Laboratory results taken from article PMC10622838 (The Journal of Biological Chemistry, 2023).

Key:
[1] = system: GPR114; assay: CRE-Luc assay, GPR114 overexpressed in HEK293T cells; format: cell-based, human
Outline: (§1)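 HEK293T cells plated in DMEM + 10% FBS 24 h before polyethylenimine co-transfection with receptor in pcDNA3.1, rat insulin II promoter CRE-firefly luciferase, and phRLuc-N1 Renilla control. Cells were reseeded at 80,000/well 6 h later, serum-starved 4 h at 36 h, then given synthetic peptide in DMSO for 4 h. Firefly luminescence (Steady-Glo) was normalised to RLuc (3 μM coelenterazine h). Mean ± SD, ≥3 independent experiments.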

[2] = system: EoL-1 cells; assay: cAMP accumulation; format: cell-based, human; settings: from combined Fig. 5F and Fig. 5H
[3] = system: GPR64; assay: CRE-Luc assay, GPR64 overexpressed in HEK293T cells; format: cell-based, human
Outline: as §1

[4] = system: PAR1-GPR56 fusion / G13; assay: G13 GTPγS binding kinetics, PAR1-GPR56 fusion Sf9 membranes; format: biochemical, human; settings: Fig. S1A
[5] = system: GPR114-A230M (CTF-only, compromised TA); assay: CRE-luciferase reporter assay, GPR114-A230M; format: cell-based, human; settings: HEK293T, thrombin 4 h, FLuc/RLuc ratio, Fig. 4C

| thrombin-dependent CRE-luciferase activation [5] | Substance | activation in CRE-Luc assay ([1]; GPR114, Fig. 5H, as summarised in Discussion) | CRE-Luc activity (stimulation) ([1]; TA-compromised (ΔTA) 7TM version of GPR114, Fig. 5H) | CRE-Luc activity (stimulation) ([1]; full length GPR114, Fig. 5H) | target specificity of cAMP stimulation in EoL-1 cells (conclusion) [2] | activation in CRE-Luc assay ([3]; GPR64, Fig. 5H, as summarised in Discussion) | CRE-Luc activity (stimulation) ([3]; TA-compromised (ΔTA) 7TM version of GPR64, Fig. 5H) | CRE-Luc activity (stimulation) ([3]; full length GPR64, Fig. 5H) | thrombin-dependent activation of purified G13 [4] |
| --- | --- | --- | --- | --- | --- | --- | --- | --- | --- |
|  | TYFAVLM [P7 GPR114-AP] | did not activate GPR114 nor GPR64 | did not stimulate cAMP production in any condition | did not stimulate cAMP production in any condition | promiscuously stimulates cAMP accumulation via a yet to be determined GPCR | did not activate GPR114 nor GPR64 | did not stimulate cAMP production in any condition | did not stimulate cAMP production in any condition |  |
| not stimulated by thrombin | Thrombin |  |  |  |  |  |  |  | strong thrombin-dependent activation of purified G13 |
